Assay results: publication PMC3055594 (Glycobiology, 2010)
Like-named read-outs stand apart in the source and are kept apart here.

What was measured:
Mt-PrsA [1] = target: T1, Mt-PrsA (Mycobacterium tuberculosis, UniProt P9WKE3); assay: Continuous enzyme-coupled spectrophotometric assay of Mt-PrsA; type: biochemical
T1 sequence (P9WKE3 1-326): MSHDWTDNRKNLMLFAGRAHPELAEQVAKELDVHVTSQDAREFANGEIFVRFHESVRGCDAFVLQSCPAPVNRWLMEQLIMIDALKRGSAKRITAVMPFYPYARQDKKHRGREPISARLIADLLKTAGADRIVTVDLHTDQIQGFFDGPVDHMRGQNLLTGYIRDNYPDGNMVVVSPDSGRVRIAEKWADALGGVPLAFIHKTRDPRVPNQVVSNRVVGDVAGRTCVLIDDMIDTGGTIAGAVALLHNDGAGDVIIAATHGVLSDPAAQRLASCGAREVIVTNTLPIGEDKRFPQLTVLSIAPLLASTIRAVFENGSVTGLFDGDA

Mt-PrsA [2] = target: T1, Mt-PrsA; assay: Intrinsic tryptophan fluorescence; type: binding
Summary of the method: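 Excitation was at 292 nm; emission spectra were taken at 300–400 nm 5 min after each ligand aliquot. ΔFemission at 335 nm was plotted against [L] and fitted for Kd and Hill n. R5P was titrated with or without 5 mM AMPPNP, and AMPPNP with or without 5 mM R5P.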

Mt-PrsA [3] = target: T1, Mt-PrsA; type: biochemical; conditions: 2 mM final concentration, 37°C
Mt-PrsA [4] = target: T1, Mt-PrsA; conditions: 5 mM ligand
Summary of the method: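 Recombinant Mt-PrsA was purified by Ni2+-NTA with a 250 mM imidazole step to ~98% purity, then dialyzed into 50 mM KH2PO4 (pH 7.9), 300 mM NaCl, 1 mM DTT. Sedimentation velocity was run with absorbance optics using no ligand or 5 mM R5P, ATP or ADP. The read-out was the molar mass distribution c(M) against apparent molecular weight.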

[5] = tested on: arabinofuranosyltransferases EmbA, EmbB, EmbC and AftB; type: biochemical, Mycobacterium smegmatis; conditions: EMB 100 µg/mL; ADP 2 mM
[6] = read-out: Kd (ITF), ligand alone, 70 µM Mt-PrsA

## Nc1ncnc2c1ncn2[C@@H]1O[C@H](COP(=O)(O)OP(=O)(O)O)[C@@H](O)[C@H]1O [ADP]
Mt-PrsA [1]; read-out: Ki against increasing [ATP], saturating [R5P], Eq. (6)
  Ki: 522 µM
Mt-PrsA [2]; ligand alone
  Hill coefficient (n) of binding (ITF): 2
Mt-PrsA [2]; [6]
  Kd: 513 µM
Mt-PrsA [3]
  effect on Mt-PrsA activity / p[14C]Rpp formation: strongly inhibited
Mt-PrsA [4]
  effect on oligomeric state of Mt-PrsA, c(M) distribution: shifted toward an increase in the hexameric state
[5]
  effect on AraT-dependent product formation: inhibition of any AraT-dependent product formation

## Nc1ncnc2c1ncn2C1OC(COP(=O)(O)OP(=O)(O)NP(=O)(O)O)C(O)C1O (stereo not drawn) [AMPPNP, 5'-adenylyl-β,γ-imidodiphosphate]
Mt-PrsA [2]; 5 mM R5P
  Hill coefficient (n) for AMPPNP in the presence of R5P: 5
Mt-PrsA [2]; ligand alone
  Hill coefficient (n) of binding (ITF): ~4
Mt-PrsA [2]; [6]
  Kd: 31 µM
Mt-PrsA [2]; read-out: Kd for AMPPNP in the presence of R5P, 5 mM R5P
  Kd: 28.2 µM

## Nc1ncnc2c1ncn2[C@@H]1O[C@H](COP(=O)(O)OP(=O)(O)OP(=O)(O)O)[C@@H](O)[C@H]1O [ATP]
Mt-PrsA [1]; increasing [ATP], saturating R5P, 50 mM Pi
  apparent Hill coefficient (n), kinetics: 1.68
Mt-PrsA [1]; saturating R5P, 50 mM Pi
  Vmax for ATP: 601 µmol⁻¹ min⁻¹ mg⁻¹
Mt-PrsA [1]; saturating R5P, 50 mM Pi, Eq. (4)
  S0.5 for ATP: 62.65 µM
Mt-PrsA [2]; ligand alone
  Hill coefficient (n) of binding (ITF): ~4
Mt-PrsA [2]; [6]
  Kd: 28.3 µM
Mt-PrsA [4]
  c(M) peak position: ~70,000 Da
  effect on oligomeric state of Mt-PrsA, c(M) distribution: reduction in the intensity of the hexameric species

## [Ca+2].[Cl-].[Cl-] [CaCl2]
Mt-PrsA [3]
  effect on Mt-PrsA activity / p[14C]Rpp formation: loss of Mt-PrsA activity

## CC[C@@H](CO)NCCN[C@@H](CC)CO [EMB, ethambutol]
[5]
  effect on AraT-dependent product formation: loss of the upper band with only the lower band remaining

## O=P(O)(O)O [Pi, inorganic phosphate]
Mt-PrsA [1]
  concentration required for full enzyme activation: 50 mM

## O=C[C@H](O)[C@H](O)[C@H](O)COP(=O)(O)O [R5P, ribose-5-phosphate]
Mt-PrsA [1]; read-out: Km for R5P, saturating ATP, 50 mM Pi, Eq. (2)
  Km: 8.2 µM
Mt-PrsA [1]; saturating ATP, 50 mM Pi
  Vmax (increasing R5P): 530 µmol⁻¹ min⁻¹ mg⁻¹
Mt-PrsA [2]; Kd (ITF), ligand alone, 70 µM Mt-PrsA
  Kd: 24.8 µM
Mt-PrsA [2]; apparent Kd for R5P in the presence of AMPPNP, 5 mM AMPPNP
  Kd: 21.4 µM
Mt-PrsA [4]
  effect on oligomeric state of Mt-PrsA, c(M) distribution: no apparent change in the equilibrium or oligomeric state
